Source: PubChem
Most compounds without a hit are left out; they make up all but 10% or so of the library.
Diaphorase act: activates diaphorase or chemically reduces, flagging diaphorase assay artifacts; Diaphorase/resazurin coupled assay, resorufin fluorescence, 16 min; hits give high values; 1 = vehicle wells, 0 = NADH-free wells; hit rate 0.005% among 190,000; activation factor at 20 µM; AID 1229;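 active means diaphorase activity raised at least twofold by the compound at 20 µM; inactive means activation factor below 2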
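Assay system: bacterial diaphorase enzyme (C. kluyveri) / Input: enzyme 0.07 U/mL final / Medium: 50 mM HEPES pH 7.4 with 4.542 mM MgCl2, 0.005% Tween 20 / Doses: single compound dose of 20 µM, 1% DMSO final / Incubation: 16 min enzyme reaction, ambient temperature / Signal: fluorescence, excitation 544 nm and emission 590 nm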
PMI act: phosphomannose isomerase (human) activation. P34949. purified human PMI, coupled resazurin fluorescence, 20 min; hits give high values; 1 = vehicle control, 0 substrate-free wells. activation factor at 20 µM. hit rate 0.005% among 190,000. AID 1214;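 active means activation factor of 2 or more at 20 µM, relative to plate controls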
Target sequence (P34949 whole entry, looked up): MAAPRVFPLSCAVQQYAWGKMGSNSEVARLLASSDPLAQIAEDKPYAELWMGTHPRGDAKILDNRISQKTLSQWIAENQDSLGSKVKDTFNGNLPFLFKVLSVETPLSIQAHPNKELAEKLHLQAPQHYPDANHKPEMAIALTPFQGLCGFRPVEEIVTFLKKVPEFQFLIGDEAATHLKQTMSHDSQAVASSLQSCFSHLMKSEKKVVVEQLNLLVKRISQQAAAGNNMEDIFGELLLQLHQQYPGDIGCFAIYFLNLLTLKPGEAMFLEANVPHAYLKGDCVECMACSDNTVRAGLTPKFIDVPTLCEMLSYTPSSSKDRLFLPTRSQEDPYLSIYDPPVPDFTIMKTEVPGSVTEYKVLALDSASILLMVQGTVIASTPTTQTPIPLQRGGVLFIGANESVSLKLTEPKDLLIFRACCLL
L major viab: reduces viability of Leishmania major promastigotes; hit rate 9% among 200,000; resazurin fluorescence viability; inhibition, % at 10 µM; in the data active means inhibition above about 50%;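 further: promastigotes grown with compound for 44 hours at 28 °C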
PMI act hi M6P: increases human PMI activity with near-saturating mannose 6-phosphate | activation factor at 20 µM | P34949 | AID 1216 | hit rate 0.34% among 190,000 | coupled PMI enzyme assay, resazurin fluorescence, 20 min; hits give high values; 1 = untreated enzyme, 0 = substrate-free blank;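 active means activation factor of 2 or more at 20 µM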
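assay system = human phosphomannose isomerase with PGI, G6PDH, diaphorase coupling enzymes | quantity = 15 ng/mL PMI | incubation = enzyme reaction with compound 20 min at room temperature | medium = HEPES pH 7.4 buffer with MgCl2 and Tween-20 | compound dosing = one concentration, 20 µM, in 1% DMSO | measured by = Diaphorase-driven resazurin-to-resorufin fluorescence, excitation 544, emission 590 nm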
WT yeast gro inh: growth inhibition of WT yeast, mitochondrial fusion screen; hit rate 2.1% among 190,000; inhibition, % at 10 µM; AID 1362; mitochondrial fusion phenotypic screen, WT strain; in the data active means inhibition above about 58%; tested in S. cerevisiae
An asterisk follows results filed as active; / = not tested or not shown.

SMILES | Diaphorase act | PMI act | L major viab | PMI act hi M6P | WT yeast gro inh
CNC(=O)c1sc(-c2ccccn2)nc1C | 1.1 | 1.1 | -6 | 1.1 | 2
Cc1ccc(S(=O)(=O)N2CN(Cc3ccco3)c3nc4ccccc4nc32)cc1 | 0.7 | 1.2 | 58* | 1.6 | 3
O=C(NCCc1c[nH]c2ccccc12)C(=O)Nc1ccccc1 | 0.9 | 1.1 | -5 | 1 | 1
O=C(Nc1nc2c(s1)CCc1ccccc1-2)c1cccs1 | 0.7 | 1 | 25 | 0.7 | 10
O=C(Cc1ccc(-n2c(=O)c3ccccc3n(Cc3ccccc3Cl)c2=O)cc1)NCC1CCCO1 (stereo not drawn) | 1 | 1 | 100* | 1 | -18
COCCCNC(=S)N1CCC(NC(=O)c2ccco2)CC1 | 1 | 1 | -8 | 1.1 | -1
Cc1cccc(NC(=O)CSc2nnc(C)c(=O)n2N)c1 | 0.9 | 0.9 | -10 | 0.9 | 3
CC(C)(C)C(O)(CC#CCN1CCCC1)c1ccccc1 (stereo not drawn) | 1 | 0.9 | 69* | 0.9 | -14
Cc1ccc(C(=O)NCc2cccnc2)cc1S(=O)(=O)Nc1ccccc1 | 0.9 | 0.9 | -1 | 0.9 | 1
COc1cc(/C=N/Nc2ccc(F)cc2F)cc(OC)c1O | 0.7 | 1.4 | 68* | 1.1 | 51
CCN(CC)S(=O)(=O)c1ccc2oc(SCC3CN=C(c4ccc(OC)cc4)S3)nc2c1 (stereo not drawn) | 0.8 | 1 | 8 | 1 | -1
C=CCc1ccccc1OCC(O)CNC(C)C (stereo not drawn) | 1.1 | 1 | 2 | 1 | 8
Cc1ccc(NC(=O)c2ccc(NCCN)c([N+](=O)[O-])c2)cc1 | 1.1 | 1 | 89* | 1.1 | -5
O=C(N1CCOCC1)N1CCN(C(c2ccccc2)c2ccccc2)CC1 | 0.9 | 0.9 | -3 | 0.9 | 95*
O=C(NCC(c1cccnc1)N1CCOCC1)NC1CCCCC1 (stereo not drawn) | 1 | 1 | 1 | 1 | -4
C(#CCN1CCCC1)CC(c1ccccc1)c1ccccc1 | 0.9 | 1 | 100* | 1 | 16
O=C(NCc1ccccn1)C1CN(S(=O)(=O)c2ccccc2)CCN1S(=O)(=O)c1ccccc1 (stereo not drawn) | 1 | 1 | -5 | 0.8 | 2
CCCCCNc1nc(-c2ccccc2)cs1 | 0.9 | 0.9 | 8 | 1 | 18
COc1ccccc1/C=C/CN1CCN(Cc2ccc(F)cc2)C(CCO)C1 (stereo not drawn) | 0.8 | 1 | 83* | 1 | 15
Cc1ccccc1OCc1n[nH]c(=S)n1Cc1ccccc1 | 0.7 | 0.9 | 5 | 0.9 | 73*
CC(Sc1nnc(-c2ccccc2Br)n1-c1cccc(C(F)(F)F)c1)C(N)=O (stereo not drawn) | 0.8 | 1 | 2 | 0.9 | 6
O=C1C2CCCN2C(=O)N1CCCCN1CCN(c2ccc(F)cc2)CC1 (stereo not drawn) | 1 | 1.2 | -10 | 1.2 | -5
COc1ccccc1C(=O)C1Nc2ccccc2-c2nnc(SC)nc2O1 (stereo not drawn) | 0.7 | 1.7 | 0 | 2.5* | -13
COc1cc2c3c(c1)C1(C(=O)N3C(C)(C)C=C2C)C(C#N)=C(N)Oc2cc(O)ccc21 (stereo not drawn) | 0.7 | 0.8 | 67* | 0.8 | 0
COc1ccc(C2C(C#N)=C(C)NC3=C2S(=O)(=O)c2ccccc23)cc1 (stereo not drawn) | 0.9 | 1.1 | 7 | 1.1 | 58*
SMILES | Diaphorase act | PMI act | L major viab | PMI act hi M6P | WT yeast gro inh
CC(NS(=O)(=O)c1ccc(CCC(=O)NCc2cccnc2)cc1)c1ccccc1 (stereo not drawn) | 1 | 1 | 74* | 1 | 10
CC(C)(C)N1NC2(CCCCC2)NC1=S | 0.9 | 1.5 | 3 | 2.1* | 13
CC(Oc1ccc(Cl)cc1Cl)C(=O)Nc1ccncc1 (stereo not drawn) | 0.9 | 1 | 3 | 1 | 29
O=C(Cn1c(C(=O)N2CCc3ccccc3C2)cc2sccc21)c1ccccc1 | 0.8 | 0.9 | 61* | 0.9 | 2
CC1(C)Oc2ccc3ccc(=O)oc3c2C(N2CCCCC2)C1O (stereo not drawn) | 1 | 1.5 | -1 | 2.1* | -1
CCCNC(=O)C(=O)NCCC1=CCCCC1 | 1.1 | 1 | -2 | 1 | -2
O=C(CNc1cccc([N+](=O)[O-])c1)N/N=C/c1ccc([N+](=O)[O-])o1 | 0.8 | 1 | 100* | 0.7 | -4
Cc1ccc(S(=O)(=O)N2CCC(=O)N(C(COCc3cccc(C(F)(F)F)c3)C(C)C)CC2)cc1 (stereo not drawn) | 0.8 | 0.9 | 10 | 0.9 | 32
COc1ccccc1CNCc1cc(OC)c(OC)c(OC)c1 | 0.9 | 1.1 | 22 | 1.1 | 8
CCN1CCCC1CNCc1cccc(OC)c1OCc1ccccc1F (stereo not drawn) | 1 | 1.1 | 100* | 1.1 | 7
COc1ccc(C2=Nn3c(nnc3C3CCCCC3)SC2)cc1OC | 0.9 | 1 | 50* | 1 | -10
C=CCn1c(=N)n(CC(=O)c2cccc([N+](=O)[O-])c2)c2ccccc21 | 0.9 | 0.9 | 25 | 1 | 16
CCc1nc(N2CCN(C(=O)c3ccco3)CC2)c2oc3ccccc3c2n1 | 0.8 | 1.1 | 83* | 1.1 | 27
CCc1nc(C)cn1S(=O)(=O)c1cc(C)c(OC)cc1C | 0.9 | 1.1 | 33 | 1.1 | 8
O=C(N/N=C/c1ccccc1Cl)c1n[nH]c2c1CCCC2 | 1.1 | 1.1 | 89* | 1.1 | 6
Cc1ccc(NC(=O)c2ccc(NCc3ccco3)c([N+](=O)[O-])c2)cc1Cl | 1 | 0.9 | -1 | 1 | 0
Cc1cccc(CN2CCCC(C(=O)N3CCc4ccccc4C3)C2)c1 (stereo not drawn) | 1 | 1 | 95* | 1 | 8
O=C(c1ccccc1)C1CCN(CC(=O)N2CCN(c3ccccc3)CC2)CC1 | 0.6 | 1.1 | 92* | 1 | -8
CCOC(=O)c1c(NC(=O)CSc2nnc3c(Cl)cc(Cl)cn23)sc2c1CCC2 | 0.3 | 0.7 | 0 | 0.7 | 15
Cc1ccc(CN2CCN(C3CCOCC3)CC2CCO)cc1 (stereo not drawn) | 0.8 | 0.8 | 62* | 0.8 | 0
O=c1c(Cl)cc(Cl)nn1-c1ccccc1 | 1 | 1.1 | 71* | 1.1 | -7
CCC(=O)c1ccc(OCC(=O)NC2(C#N)CCCCC2)cc1 | 0.9 | 1.1 | -1 | 1 | -3
COc1ccc(CC(=O)OCc2nnc(-c3ccccc3)o2)cc1 | 0.9 | 1 | -1 | 0.9 | 12
COc1ccc(C(=O)C2CCCN(Cc3ccc4nonc4c3)C2)cc1OC (stereo not drawn) | 0.8 | 0.8 | 89* | 0.9 | 17
CC(=O)C1=C(C)NC(SCC(=O)c2ccccc2)=C(C#N)C1CC(C)C (stereo not drawn) | 0.9 | 1.2 | 13 | 1.4 | 12
CN(Cc1ccccc1)C(=O)CN(c1ccc(F)cc1)S(=O)(=O)c1ccc2c(c1)OCCO2 | 0.9 | 0.9 | 95* | 0.9 | 12
CC1CC1c1ccc(/C=C(\C#N)C(=O)Nc2cccc(Cl)c2Cl)o1 (stereo not drawn) | 0.9 | 0.8 | -4 | 1 | 6
OC(COc1ccc(C2C=CCC2)cc1)CN1CCCCC1 (stereo not drawn) | 1.3 | 1.1 | 97* | 1 | 16
